Test results: ChEMBL document CHEMBL1132920, “Syntheses of (R)- and (S)-2- and 6-fluoronorepinephrine and (R)- and (S)-2- and 6-fluoroepinephrine: effect of stereochemistry on fluorine-induced adrenergic selectivities” (J Med Chem, 2000)

Assays:
[1] = target: Adrenergic receptor alpha-1 (Rattus norvegicus) (UniProt P15823+P23944+P43140); test: Binding of [3H]prazosin to alpha-1 adrenergic receptor of rat cerebral cortical membranes at 100 uM; type: cell membranes; details: Membrane
[2] = target: Beta-1 adrenergic receptor (Rattus norvegicus, UniProt P18090); test: Binding of [3H]dihydroalprenolol to beta-1 adrenergic receptor of rat cerebral cortical membranes; type: cell membranes, Membrane
How it was run: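 Competition assay measuring displacement of specific [3H]dihydroalprenolol binding from rat cerebral cortical membranes to give beta-1 adrenergic receptor affinity.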

[3] = target: T1, Adrenergic receptor alpha-2 (Rattus norvegicus, UniProt P22086+P19328+P22909); test: Binding of [3H]clonidine to alpha-2-adrenergic receptor of rat cerebral cortical membranes; type: cell membranes, Membrane
T1 sequence (P22086 whole entry): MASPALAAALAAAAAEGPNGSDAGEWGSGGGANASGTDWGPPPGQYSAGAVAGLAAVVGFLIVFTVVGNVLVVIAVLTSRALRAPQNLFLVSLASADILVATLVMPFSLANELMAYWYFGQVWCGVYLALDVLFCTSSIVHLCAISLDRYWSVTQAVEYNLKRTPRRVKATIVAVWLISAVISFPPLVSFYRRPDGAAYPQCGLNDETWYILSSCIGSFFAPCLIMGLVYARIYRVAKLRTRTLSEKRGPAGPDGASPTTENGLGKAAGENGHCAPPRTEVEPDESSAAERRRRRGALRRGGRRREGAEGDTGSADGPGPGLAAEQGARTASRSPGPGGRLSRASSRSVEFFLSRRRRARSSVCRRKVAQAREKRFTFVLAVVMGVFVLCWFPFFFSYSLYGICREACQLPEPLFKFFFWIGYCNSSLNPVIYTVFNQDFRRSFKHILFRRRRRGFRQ
T1 sequence (P19328 whole entry): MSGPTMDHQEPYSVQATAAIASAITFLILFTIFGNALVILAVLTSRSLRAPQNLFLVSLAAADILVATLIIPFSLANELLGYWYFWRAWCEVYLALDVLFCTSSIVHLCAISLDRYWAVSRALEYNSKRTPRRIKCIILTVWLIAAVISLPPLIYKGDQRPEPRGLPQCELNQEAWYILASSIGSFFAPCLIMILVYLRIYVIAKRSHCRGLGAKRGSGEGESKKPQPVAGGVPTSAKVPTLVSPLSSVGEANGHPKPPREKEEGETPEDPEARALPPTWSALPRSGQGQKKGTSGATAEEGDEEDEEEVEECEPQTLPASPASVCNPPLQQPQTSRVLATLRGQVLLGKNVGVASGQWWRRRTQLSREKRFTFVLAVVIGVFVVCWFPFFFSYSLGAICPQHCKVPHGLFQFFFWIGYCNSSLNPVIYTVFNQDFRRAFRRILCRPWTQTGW
T1 sequence (P22909 whole entry): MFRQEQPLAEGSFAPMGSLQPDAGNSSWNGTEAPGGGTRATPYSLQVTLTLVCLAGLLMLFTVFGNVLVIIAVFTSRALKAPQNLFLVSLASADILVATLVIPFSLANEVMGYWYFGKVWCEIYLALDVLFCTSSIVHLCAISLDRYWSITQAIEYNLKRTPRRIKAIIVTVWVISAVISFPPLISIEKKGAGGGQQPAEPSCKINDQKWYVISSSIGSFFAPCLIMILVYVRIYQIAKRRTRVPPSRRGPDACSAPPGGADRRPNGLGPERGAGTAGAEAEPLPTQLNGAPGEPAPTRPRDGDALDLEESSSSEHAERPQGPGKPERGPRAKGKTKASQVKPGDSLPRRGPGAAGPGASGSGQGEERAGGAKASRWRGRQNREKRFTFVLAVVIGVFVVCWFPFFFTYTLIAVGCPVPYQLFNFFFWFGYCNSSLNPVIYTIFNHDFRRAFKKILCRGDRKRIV

[4] = target: T2, Adrenergic receptor alpha-1 (Rattus norvegicus, UniProt P15823+P23944+P43140); test: Binding of [3H]prazosin to alpha-1 adrenergic receptor of rat cerebral cortical membranes; type: cell membranes, Membrane
T2 sequence (P15823 whole entry): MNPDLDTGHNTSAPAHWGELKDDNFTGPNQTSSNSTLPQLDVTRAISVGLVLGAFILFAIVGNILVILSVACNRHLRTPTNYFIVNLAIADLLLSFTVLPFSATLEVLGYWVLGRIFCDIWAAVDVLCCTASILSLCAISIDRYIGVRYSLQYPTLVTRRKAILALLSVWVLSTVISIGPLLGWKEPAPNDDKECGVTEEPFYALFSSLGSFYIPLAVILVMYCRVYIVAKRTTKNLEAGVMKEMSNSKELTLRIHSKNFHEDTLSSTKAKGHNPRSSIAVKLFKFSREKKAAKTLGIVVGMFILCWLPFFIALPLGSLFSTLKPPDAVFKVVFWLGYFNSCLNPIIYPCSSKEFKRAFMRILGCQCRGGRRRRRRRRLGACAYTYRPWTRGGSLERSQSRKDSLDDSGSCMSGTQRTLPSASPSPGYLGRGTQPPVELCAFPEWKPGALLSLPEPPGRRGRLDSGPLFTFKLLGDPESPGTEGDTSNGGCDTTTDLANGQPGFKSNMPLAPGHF
T2 sequence (P23944 whole entry): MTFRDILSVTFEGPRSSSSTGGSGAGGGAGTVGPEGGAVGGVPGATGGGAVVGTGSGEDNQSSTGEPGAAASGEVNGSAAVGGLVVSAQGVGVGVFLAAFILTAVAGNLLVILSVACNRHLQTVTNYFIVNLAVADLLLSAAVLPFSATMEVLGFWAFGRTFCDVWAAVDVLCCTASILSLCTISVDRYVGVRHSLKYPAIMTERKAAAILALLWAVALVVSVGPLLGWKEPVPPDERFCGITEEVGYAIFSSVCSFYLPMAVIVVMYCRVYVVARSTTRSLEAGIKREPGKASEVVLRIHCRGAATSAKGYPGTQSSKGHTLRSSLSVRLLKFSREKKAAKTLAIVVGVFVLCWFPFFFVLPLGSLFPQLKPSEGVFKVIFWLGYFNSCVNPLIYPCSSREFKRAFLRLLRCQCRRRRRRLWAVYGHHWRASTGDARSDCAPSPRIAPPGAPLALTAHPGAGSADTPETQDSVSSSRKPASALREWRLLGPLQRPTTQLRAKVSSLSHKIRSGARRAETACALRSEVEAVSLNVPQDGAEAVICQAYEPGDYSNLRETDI
T2 sequence (P43140 whole entry): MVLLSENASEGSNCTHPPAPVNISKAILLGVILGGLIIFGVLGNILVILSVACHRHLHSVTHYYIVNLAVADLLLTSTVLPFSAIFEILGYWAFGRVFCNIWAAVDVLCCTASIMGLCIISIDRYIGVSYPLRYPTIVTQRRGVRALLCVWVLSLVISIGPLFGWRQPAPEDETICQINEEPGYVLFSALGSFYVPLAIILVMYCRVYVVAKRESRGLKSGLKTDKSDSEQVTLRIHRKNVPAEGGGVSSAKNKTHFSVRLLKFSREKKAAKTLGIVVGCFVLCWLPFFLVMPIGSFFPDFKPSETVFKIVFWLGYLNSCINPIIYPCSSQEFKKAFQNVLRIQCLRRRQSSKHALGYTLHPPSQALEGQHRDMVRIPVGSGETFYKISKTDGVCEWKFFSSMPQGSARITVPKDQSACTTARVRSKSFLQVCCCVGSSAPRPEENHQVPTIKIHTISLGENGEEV
How it was run: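 Affinity at alpha-1 adrenergic receptors measured as inhibition of specific [3H]prazosin binding to rat cerebral cortical membranes.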

Beta-1 adrenergic receptor, sequence (P18090 whole entry): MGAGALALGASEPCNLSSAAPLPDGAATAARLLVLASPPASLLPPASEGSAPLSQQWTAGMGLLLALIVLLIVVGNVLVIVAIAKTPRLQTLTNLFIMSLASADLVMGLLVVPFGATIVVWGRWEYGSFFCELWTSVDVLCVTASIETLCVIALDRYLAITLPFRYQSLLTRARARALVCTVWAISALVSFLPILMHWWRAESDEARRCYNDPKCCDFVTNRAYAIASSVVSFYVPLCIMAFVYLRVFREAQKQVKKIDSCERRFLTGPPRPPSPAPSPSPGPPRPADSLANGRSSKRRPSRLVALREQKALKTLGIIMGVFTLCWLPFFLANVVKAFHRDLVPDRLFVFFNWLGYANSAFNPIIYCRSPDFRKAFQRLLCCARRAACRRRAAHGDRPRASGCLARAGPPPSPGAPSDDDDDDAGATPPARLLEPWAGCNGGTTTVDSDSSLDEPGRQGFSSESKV

SMILES	inhibition [1]	Ki [2]	Ki [3]	Ki [4]
NCC(O)c1cc(O)c(O)cc1F (racemic)	20%			
CNC[C@@H](O)c1cc(O)c(O)cc1F		~400 µM	0.078 µM	
NCCc1ccc(O)c(O)c1F		19 µM	0.12 µM	16 µM
NCC(O)c1ccc(O)c(O)c1F (racemic)			0.6 µM	~ 50 uM
CNC[C@H](O)c1cc(O)c(O)cc1F		~100 µM	0.013 µM	
CNC[C@@H](O)c1ccc(O)c(O)c1 [L-ADRENALINE]		13 µM		
NC[C@@H](O)c1ccc(O)c(O)c1F	12%		0.32 µM	
CNC[C@H](O)c1ccc(O)c(O)c1 (racemic) [EPINEPHRINE]		2.1 µM		
NCC(O)c1ccc(O)c(O)c1 (single isomer, unassigned)	18%			
NC[C@H](O)c1ccc(O)c(O)c1F			0.55 µM	~ 25 uM
NCCc1ccc(O)c(O)c1 [DOPAMINE]			0.058 µM	14 µM
NC[C@@H](O)c1cc(O)c(O)cc1F				~ 12 uM
CNCC(O)c1cc(O)c(O)cc1F (racemic)		~140 µM	0.014 µM	
NC[C@H](O)c1cc(O)c(O)cc1F				3.7 µM
CNC[C@@H](O)c1ccc(O)c(O)c1F			0.053 µM	~ 40 uM
CNC[C@H](O)c1ccc(O)c(O)c1F			0.067 µM	
NCCc1cc(O)c(O)cc1F		41 µM	0.04 µM	6 µM
CNCC(O)c1ccc(O)c(O)c1F (racemic)			0.06 µM	
